Data on 2 compounds can be found in article PMC3640569 (Food biophysics, 2012).

The conditions of series [1]: rat, 2 to 9 mg per day in a 71 kcal per day diet; cited from earlier work.
A further series can be described thus: In vitro digestion model. The conditions noted are these: 20 wt% MCT nanoemulsion, 2.8 mM PMF, Fa-SSIF. The format is in vitro ADME. Put shortly:
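A nanoemulsion (20 wt% MCT, 2 wt% Tween 20, 2.8 mM PMF) was added to fasted SSIF (100 mM NaCl, 5 mM CaCl₂, 5 mg/mL bile extract, 0.6 mg/mL lipase, 5 mM phosphate). It was equilibrated 10 min to 37 °C at pH 7.00, and lipolysis was started with pancreatic extract. pH was held by pH-stat with 2 M NaOH. Timed samples were stopped with 4-BBBA and centrifuged (4000 rpm, 30 min, RT). The supernatant micelle phase was diluted 1:10 in DMSO and read at 330 nm. Done in triplicate.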

Series [2] in a line: Organic phase solubility of PMF. The format is physicochemical. The essentials: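 Thermal quenching: weighed PMF was stirred into MCT or LCT (corn oil) for 1 h at 90–100 °C, cooled to 25 °C and held up to 72 h. Crystals were inspected visually and by optical microscopy. Saturation concentration was the mean of four measurements at the highest PMF loadings.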
The nature of series [3]: Aqueous phase solubility of PMF. The format is physicochemical. Put shortly:
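Solvent injection: 1 % PMF in DMSO was injected into aqueous solutions of water-soluble polymers (0–5 %) or polymer-free buffer, giving a final 56 µM PMF. Mixtures were stirred at 120 rpm for 72 h at 25 °C, then centrifuged (4000 rpm, 15 min) to remove crystals. Supernatant PMF was read by UV-vis at 330 nm against a calibration curve. Runs were done in duplicate or triplicate and reported as mean ± SD.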

Series [4] can be described thus: Solubility of PMF in simulated small intestinal fluids. The format is physicochemical. Particulars: 0.05 % PVA or HPMC in SSIF. Put shortly:
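PMF in DMSO was mixed with buffer, fasted SSIF or fed SSIF (150 mM NaCl, 10 mM CaCl₂, 15 mg/mL bile, 2.4 mg/mL lipase), with or without 0.05 % PVA or HPMC. Samples were stirred constantly for 72 h at 37 °C and centrifuged to remove crystals. Soluble PMF in the supernatant was measured by UV-vis at 330 nm.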

A further series is described as follows: Theoretical prediction. The essentials:
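Calculated, not measured: maximum PMF dissolvable in the oil-water system at equilibrium was derived with a mass-balance equation (Eq. 1). Inputs were the masses of solute, oil and water and the experimentally measured saturation concentrations of PMF in each carrier oil (thermal quenching) and in buffer (solvent injection), assuming oil-water partitioning.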

Series [5] can be described thus: Oil-water partition coefficient estimated from saturation concentrations. The format is physicochemical.
For series [6] the following is noted: cited from earlier work.
A short description of series [7]: Encapsulation of PMF in oil-in-water nanoemulsions. The format is physicochemical. Put shortly:
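Oil phase was 1 wt% PMF dissolved in MCT at 90–100 °C. Aqueous phase was 2 wt% Tween 20 in 5 mM phosphate, pH 7.0. Both were kept above 50 °C, blended 2 min, then given five microfluidizer passes at 12,000 psi. Oil content was 2.5–20 % at a PMF:oil ratio of 1:100 (initial 0.56–5.6 mM). After storage, dispersed and total PMF (remixed sample) were measured by UV-vis at 330 nm.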

In brackets after ≈: the same amount, converted by molar mass. Several values for one entry are separate records, joined by “and”; a condition that tells them apart may be missing. Identical values can stand only once. Entries after “also recorded” stand apart in the source; their conditions may differ.

Consider `COc1ccc(-c2cc(=O)c3c(OC)c(OC)c(OC)c(OC)c3o2)cc1OC` [nobiletin], for which the anti-carcinogenic effect entry in series [1] is “significant anti-carcinogenic effect”.

`COc1ccc(-c2cc(=O)c3c(O)c(OC)c(OC)c(OC)c3o2)cc1` [PMF, 5-hydroxy-6,7,8,4'-tetramethoxy-flavone]: the “concentration of PMF in the micelle phase” value is “around 3 µM” in “In vitro digestion model” (after 3 min digestion) and “around 16 µM” in “In vitro digestion model” (after 120 min digestion). Moreover, the “saturation concentration in the oil phase (CSO*)” value in series [2] (LCT) is “around 1.55 mg/mL”; in series [2] (LCT (corn oil), 25 °C, 72 h storage), 4.2 mM and 4.2 ± 0.4 mM; in series [2] (MCT), ~2.2 mg/mL. In series [2] (oil phases (LCT, MCT), 25 °C, oil or lipid, thermodynamic from solid), this compound showed a solubility at 72 h of 4 to 6 mM (≈ 1430 to 2150 µg/mL). For the same compound, in [3] (0.5 % HPMC aqueous phase), the “PMF solubilized per 100 g of solution” value was “about 0.36 mg per 100 g”. For the same compound, the “increase in PMF concentration in aqueous phase by water-soluble polymers” value in series [3] (certain types and amounts of polymer (HPMC, PVA)) was ~10 fold. Further, the “saturation concentration in water / buffer solution” value in series [3] (no polymer, 25 °C, 72 h) was 0.93 µM and ≈ 0.93 µM. Also, the “effect of polymer on aqueous solubility” value in series [3] (polyethylene glycol (PEG)) and in series [3] (β-cyclodextrin (CD)) was “ineffective at increasing solubility; also recorded: little effect” each time. This compound gave a solubility (kinetic) at 72 h in series [3] (pure buffer solution, 25 °C, aqueous buffer, kinetic from dmso stock) of 0.33 µg/mL (≈ 0.921 µM). The “effect of water-soluble polymers on solubility in SSIFs” value in series [4] is listed as “little influence”. Further, the “soluble PMF at saturation predicted using Eq. 1” value is 0.15 mM in “Theoretical prediction” (2.5 % fat MCT nanoemulsion), 0.31 mM in “Theoretical prediction” (5 % fat MCT nanoemulsion), 0.61 mM in the series “Theoretical prediction” (10 % fat MCT nanoemulsion) and 1.22 mM in the series “Theoretical prediction” (20 % fat MCT nanoemulsion). The “saturation concentration calculated using Eq. 1” value in “Theoretical prediction” (20 wt% LCT nanoemulsion) is listed as 0.84 mM. Further, the “oil-water partition coefficient KOW (=CSO*/CSW*)” value in series [5] (LCT / buffer) is “about 4,520”; in series [5] (MCT / buffer) it was ~6,560. The “reported saturation level in pure water” value in series [6] was “≈ 0.9 µM”. The encapsulation efficiency in series [7] (2.5 % fat (MCT), 20 days storage) is listed as 21%; in series [7] (5 % fat (MCT), 20 days storage) it was 21%; in series [7] (10 % fat (MCT), 20 days storage) it was 20%; in [7] (20 % fat (MCT), 20 days storage), 42%; in series [7] (20 wt% LCT, initial PMF 5.6 mM, 72 h), “around 48%”; in series [7] (20 wt% MCT, initial PMF 5.6 mM, 72 h), ~69%. The encapsulation efficiency in series [7] (20 wt% oil (LCT or MCT), initial PMF 0.56, 1.4 and 2.8 mM, 72 h) lay within 75 to 100%. In addition, the “encapsulated PMF in nanoemulsion” value in series [7] (2.5 % fat (MCT), initial 0.56 mM PMF, 20 days storage) is “≈ 0.12 mM”; in series [7] (5 % fat (MCT), initial 1.4 mM PMF, 20 days storage), ~0.29 mM; in series [7] (10 % fat (MCT), initial 2.8 mM PMF, 20 days storage) it was ~0.55 mM; in series [7] (20 % fat (MCT), initial 5.6 mM PMF, 20 days storage), ~2.33 mM.
